Assay results from ChEMBL document CHEMBL1143838, “Candida albicans and Candida dubliniensis respond differently to echinocandin antifungal agents in vitro” (2007).
Converted amounts (≈) assume the structure as drawn. The source made the active and inactive calls. No cut-off for these calls is given here. *1 amine or outer side, *2 acyl side, *3 side chain or, on linkers, in order; H or OH if unused. Where a SMILES comes first, the peptide text is derived from it. Bridges are numbered along the chain shown (N, C = ends). [ ]: non-standard residue; d: D form. The star is where a group is joined. pTerphenylCO(4''-OnC5H11) = CCCCCOc1ccc(-c2ccc(-c3ccc(C(=O)*)cc3)cc2)cc1; Orn(4R-OH,5R-OH) = O=C([C@H](C[C@@H](O)[C@@H](O)N[*:3])N[*:1])[*:2]; hTyr(3S-OH,4S-OH) = N[C@H](C(=O)O)[C@H](O)[C@@H](O)c1ccc(O)cc1; Pro(3S-OH,4S-Me) = C[C@H]1CN[C@H](C(=O)O)[C@H]1O; Hyp = O=C(O)[C@@H]1C[C@@H](O)CN1

Key:
Candida parapsilosis = assay: Antifungal activity against Candida parapsilosis ATCC 22019 after 24 hrs by CLSI M27-A test; format: functional; conditions: Lodderomyces parapsilosis, ATCC 22019, 24 h
Summary of the method: (§1)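 Broth microdilution with echinocandins as aqueous doubling dilutions. Yeasts were grown overnight at 30°C in NGY and seeded at 10^3 yeasts/ml initial concentration in MOPS-buffered RPMI 1640, then incubated at 35°C for 24 h. The MIC was read visually as the lowest concentration giving a marked decrease in visible growth; paradoxical or trailing growth was noted.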

Candida dubliniensis [1] = assay: Antifungal activity against Candida dubliniensis ANSA 23a after 24 hrs by CLSI M27-A test; format: functional, organism-based; summary of the method: as §1
Candida albicans [2] = assay: Antifungal activity against Candida albicans B06-341 after 24 hrs by CLSI M27-A test; format: functional
Summary of the method: (§2)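 CLSI M27-A broth microdilution with aqueous doubling dilutions of drug. Inoculum grown overnight at 30°C in NGY medium, then added to MOPS-buffered RPMI 1640 at an initial 10^3 yeasts/ml. Incubated 35°C for 24 h. MIC read visually as the lowest concentration giving a marked decrease in visible growth; paradoxical or trailing growth noted.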

Candida albicans [3] = assay: Antifungal activity against Candida albicans HK04M102095 after 24 hrs by CLSI M27-A test; format: functional; summary of the method: as §2
Candida dubliniensis [4] = assay: Antifungal activity against Candida dubliniensis SCSBB417709 after 24 hrs by CLSI M27-A test; format: functional; summary of the method: as §1
Candida albicans [5] = assay: Antifungal activity against Candida albicans JIMS101103 after 24 hrs by CLSI M27-A test; format: functional, organism-based; summary of the method: as §2
Candida albicans [6] = assay: Antifungal activity against Candida albicans SCS140136P after 24 hrs by CLSI M27-A test; format: functional; summary of the method: as §2
Candida albicans [7] = assay: Antifungal activity against Candida albicans NR4 after 24 hrs by CLSI M27-A test; format: functional; summary of the method: as §2
Candida albicans [8] = assay: Antifungal activity against Candida albicans T25 after 24 hrs by CLSI M27-A test; format: functional; summary of the method: as §2
Candida dubliniensis [9] = assay: Antifungal activity against Candida dubliniensis 81/060 after 24 hrs by CLSI M27-A test; format: functional, organism-based; summary of the method: as §2
Candida dubliniensis [10] = assay: Antifungal activity against Candida dubliniensis 90/033 after 24 hrs by CLSI M27-A test; format: functional; summary of the method: as §2
Candida albicans [11] = assay: Antifungal activity against Candida albicans CAI4RI after 24 hrs by CLSI M27-A test; format: functional; summary of the method: as §2
Candida albicans [12] = assay: Antifungal activity against Candida albicans T26 after 24 hrs by EUCAST test; format: functional
Summary of the method: (§3)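 EUCAST broth microdilution with aqueous doubling dilutions of drug. Inoculum grown overnight at 30°C in NGY, then added to MOPS-buffered RPMI 1640 with 2% glucose at an initial 10^5 yeasts/ml. Incubated 35°C for 24 h. MICs taken from triplicate spectrophotometric dose-response data as 50% and 80% growth-reduction endpoints.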

Candida dubliniensis [13] = assay: Antifungal activity against Candida dubliniensis KR after 24 hrs by CLSI M27-A test; format: functional; summary of the method: as §1
Pichia kudriavzevii [14] = assay: Antifungal activity against Candida krusei ATCC 6258 after 24 hrs by EUCAST test; format: functional; conditions: ATCC 6258, 24 h
Summary of the method: (§4)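 Yeasts were grown overnight at 30°C in NGY, then inoculated at 10^5 yeasts/ml initial concentration into MOPS-buffered RPMI 1640 with 2% glucose containing aqueous doubling dilutions of drug. Plates were held at 35°C for 24 h. MICs came from triplicate spectrophotometric dose-response data at 50% and 80% growth-reduction endpoints. Trailing meant a >100-fold gap between these endpoints; paradoxical meant regrowth ≥5% above the curve minimum.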

Candida albicans [15] = assay: Antifungal activity against Candida albicans SCS67023C after 24 hrs by CLSI M27-A test; format: functional; summary of the method: as §2
Candida dubliniensis [16] = assay: Antifungal activity against Candida dubliniensis J931021 after 24 hrs by EUCAST test; format: functional; summary of the method: as §4
Candida dubliniensis [17] = assay: Antifungal activity against Candida dubliniensis ANSA 23a after 24 hrs by EUCAST test; format: functional; summary of the method: as §4
Candida albicans [18] = assay: Antifungal activity against Candida albicans JIMS146204 after 24 hrs by EUCAST test; format: functional; summary of the method: as §3
Candida dubliniensis [19] = assay: Antifungal activity against Candida dubliniensis SCS17154969-2 after 24 hrs by EUCAST test; format: functional; summary of the method: as §4
Candida albicans [20] = assay: Antifungal activity against Candida albicans SCS140136P after 24 hrs by EUCAST test; format: functional; summary of the method: as §3
Candida dubliniensis [21] = assay: Antifungal activity against Candida dubliniensis SCSBB417709 after 24 hrs by EUCAST test; format: functional; summary of the method: as §4
Candida albicans [22] = assay: Antifungal activity against Candida albicans SC5314 after 24 hrs by EUCAST test; format: functional; conditions: SC5314, 24 h; summary of the method: as §3
Candida dubliniensis [23] = assay: Antifungal activity against Candida dubliniensis SCS17154969-1 after 24 hrs by EUCAST test; format: functional; summary of the method: as §4
Candida albicans [24] = assay: Antifungal activity against Candida albicans AM2003/0083 after 24 hrs by EUCAST test; format: functional; summary of the method: as §3
Candida dubliniensis [25] = assay: Antifungal activity against Candida dubliniensis J930936 after 24 hrs by CLSI M27-A test; format: functional; summary of the method: as §1
Candida dubliniensis [26] = assay: Antifungal activity against Candida dubliniensis SCS65875C after 24 hrs by EUCAST test; format: functional; summary of the method: as §4
Candida albicans [27] = assay: Antifungal activity against Candida albicans T26 after 24 hrs by CLSI M27-A test; format: functional; summary of the method: as §2
Candida dubliniensis [28] = assay: Antifungal activity against Candida dubliniensis 910Aa after 24 hrs by CLSI M27-A test; format: functional; summary of the method: as §2
Candida dubliniensis [29] = assay: Antifungal activity against Candida dubliniensis SCS59662 after 24 hrs by CLSI M27-A test; format: functional; summary of the method: as §1
Candida albicans [30] = assay: Antifungal activity against Candida albicans SCS67023C after 24 hrs by EUCAST test; format: functional; summary of the method: as §3
Candida albicans [31] = assay: Antifungal activity against Candida albicans AM2003/0083 after 24 hrs by CLSI M27-A test; format: functional; summary of the method: as §2
Candida albicans [32] = assay: Antifungal activity against Candida albicans HK04M102095 after 24 hrs by EUCAST test; format: functional; summary of the method: as §3
Pichia kudriavzevii [33] = assay: Antifungal activity against Candida krusei ATCC 6258 after 24 hrs by CLSI M27-A test; format: functional; conditions: ATCC 6258, 24 h
Summary of the method: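 Broth microdilution per CLSI M27-A. Drugs were prepared as aqueous doubling dilutions. Inoculum was grown overnight at 30°C in neopeptone-yeast extract-glucose medium, then added to MOPS-buffered RPMI 1640 at an initial 10^3 yeasts/ml. Plates were incubated at 35°C for 24 h. MIC was read visually as the lowest concentration giving a marked decrease in visible growth.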

Candida albicans [34] = assay: Antifungal activity against Candida albicans T28 after 24 hrs by EUCAST test; format: functional; summary of the method: as §3
Candida albicans [35] = assay: Antifungal activity against Candida albicans T32 after 24 hrs by CLSI M27-A test; format: functional; summary of the method: as §2

CCCCCOc1ccc(-c2ccc(-c3ccc(C(=O)N[C@H]4C[C@@H](O)[C@@H](O)NC(=O)[C@@H]5[C@@H](O)[C@@H](C)CN5C(=O)[C@H]([C@@H](C)O)NC(=O)[C@H]([C@H](O)[C@@H](O)c5ccc(O)cc5)NC(=O)[C@@H]5C[C@@H](O)CN5C(=O)[C@H]([C@@H](C)O)NC4=O)cc3)cc2)cc1 [ANIDULAFUNGIN] ({pTerphenylCO(4''-OnC5H11)}-[Orn(4R-OH,5R-OH)]T[Hyp][hTyr(3S-OH,4S-OH)]T[Pro(3S-OH,4S-Me)]; lactam 1-C)
MIC50 (Candida parapsilosis): 0.5 µg/mL (≈ 0.438 µM)
Activity (Candida dubliniensis [1]): Active
MIC50 (Candida albicans [2]): 0.13 µg/mL (≈ 0.114 µM)
MIC50 (Candida albicans [3]): ≤ 0.032 µg/mL
MIC50 (Candida dubliniensis [4]): ≤ 0.032 µg/mL
Activity (Candida albicans [5]): Active
MIC50 (Candida albicans [6]): ≤ 0.032 µg/mL
MIC50 (Candida albicans [7]): 0.25 µg/mL (≈ 0.219 µM)
MIC50 (Candida albicans [8]): 1 µg/mL (≈ 0.877 µM)
Activity (Candida dubliniensis [9]): Active
MIC50 (Candida dubliniensis [10]): ≤ 0.032 µg/mL
MIC50 (Candida albicans [11]): 0.5 µg/mL (≈ 0.438 µM)
MIC50 (Candida albicans [12]): 0.5 µg/mL (≈ 0.438 µM)
MIC50 (Candida dubliniensis [13]): ≤ 0.032 µg/mL
MIC50 (Pichia kudriavzevii [14]): 0.063 µg/mL (≈ 0.0553 µM)
MIC50 (Candida albicans [15]): ≤ 0.032 µg/mL
MIC50 (Candida dubliniensis [16]): 16 µg/mL (≈ 14 µM)
MIC50 (Candida dubliniensis [17]): ≤ 0.032 µg/mL
MIC50 (Candida albicans [18]): ≤ 0.032 µg/mL
MIC50 (Candida dubliniensis [19]): 0.063 µg/mL (≈ 0.0553 µM)
MIC50 (Candida albicans [20]): ≤ 0.032 µg/mL
MIC50 (Candida dubliniensis [21]): ≤ 0.032 µg/mL
MIC50 (Candida albicans [22]): ≤ 0.032 µg/mL
MIC50 (Candida dubliniensis [23]): ≤ 0.032 µg/mL
MIC50 (Candida albicans [24]): ≤ 0.032 µg/mL
MIC50 (Candida dubliniensis [25]): ≤ 0.032 µg/mL
MIC50 (Candida dubliniensis [26]): ≤ 0.032 µg/mL
MIC50 (Candida albicans [27]): 1 µg/mL (≈ 0.877 µM)
MIC50 (Candida dubliniensis [28]): ≤ 0.032 µg/mL
MIC50 (Candida dubliniensis [29]): ≤ 0.032 µg/mL
MIC50 (Candida albicans [30]): ≤ 0.032 µg/mL
MIC50 (Candida albicans [31]): ≤ 0.032 µg/mL
MIC50 (Candida albicans [32]): ≤ 0.032 µg/mL
MIC50 (Pichia kudriavzevii [33]): 0.13 µg/mL (≈ 0.114 µM)
MIC50 (Candida albicans [34]): ≤ 0.032 µg/mL
MIC50 (Candida albicans [35]): ≤ 0.032 µg/mL
